# core dimer inh: blocks dimerization of HCV core protein. AID 1899. inhibition, % at 5 µM. TR-FRET GST/Flag-core106 dimerization, 1536-well. 300,000 tested, 0.33% active;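 active = inhibition above the mean of all tested compounds plus 3 SD, set per screening campaign, cut at about 45% in these data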
#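 Assay system – GST-tagged and Flag-tagged HCV core protein residues 1-106 · Quantity – core106 proteins, GST 13.5 nM and Flag 17 nM · Benchmarks – unlabelled core106 and no-GST-core106 wells · Read-out basis – percent inhibition of core106 dimerization signal · Detection – time-resolved FRET, ex 340 nm, em 617 and 671 nm · Schedule – 4 h at 22.5 °C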
# APOBEC3A inh: human APOBEC3A DNA deaminase inhibition; P31941; recombinant A3A, FAM/TAMRA ssDNA deamination fluorescence; inhibition, % at 20 µM; 330,000 tested, 0.41% active;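 active = at least 40% inhibition at 20 µM here, with at most 30% in a related deaminase screen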;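 note: plate controls were A3A with DMSO for no effect and wells lacking A3A enzyme for full effect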
# HCV NS3 hel inh: inhibitors of Hepatitis C virus NS3 helicase; 290,000 tested, 0.56% active; NS3 helicase DNA unwinding, Cy5 molecular beacon fluorescence; inhibition, % at 10.9 µM;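 active = inhibition above the mean of all tested compounds plus 3 SD, set per campaign, cut at about 35% in these data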;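 note: 0% = DMSO wells and 100% = thioflavine S control wells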
#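 Material: hepatitis C virus NS3 helicase domain fragment enzyme; measured by: Cy5 fluorescence, 0 and 60 min reads; control set: DMSO and thioflavine S; incubation: 60 min unwinding reaction at 25 °C after ATP addition; read-out basis: % inhibition from 60/0 min fluorescence ratio, DMSO 0%, thioflavine S 100%; repeats: singlicate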
# PRMT1 FP inh: PRMT1 (human) inhibition, primary screen; Q99873; recombinant PRMT1, activity-based probe fluorescence polarization; inhibition, % at 2.79 µM; 370,000 tested, 1.3% active;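 active = inhibition above about 21% made by adding two undisclosed values, limit read from the data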
# Target sequence (Q99873 whole entry, looked up): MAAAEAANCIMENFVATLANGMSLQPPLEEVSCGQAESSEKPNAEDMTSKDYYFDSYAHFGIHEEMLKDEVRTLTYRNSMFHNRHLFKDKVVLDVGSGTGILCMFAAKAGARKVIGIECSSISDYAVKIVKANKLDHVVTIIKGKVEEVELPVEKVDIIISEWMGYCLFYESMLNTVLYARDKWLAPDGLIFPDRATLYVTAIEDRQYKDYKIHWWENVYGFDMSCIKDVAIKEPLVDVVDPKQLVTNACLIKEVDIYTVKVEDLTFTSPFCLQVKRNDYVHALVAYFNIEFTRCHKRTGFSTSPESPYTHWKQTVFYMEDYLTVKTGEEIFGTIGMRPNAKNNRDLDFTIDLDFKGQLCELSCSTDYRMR
# ABHD5 PLIN5 PPI: blocks binding of human ABHD5 to perilipin-5. Q00G26+Q8WTS1. Split G. princeps luciferase complementation, luminescence, 4 h. inhibition, % at 4 µM. 360,000 tested, 0.78% active;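 active = inhibition above the mean inhibition across every tested compound plus 3 SD, cut at about 22% in these data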;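 note: 0% = DMSO only wells and the 100% control is not disclosed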
# A3G deaminase: APOBEC3G (human) deaminase inhibition; recombinant A3G, ssDNA deamination FAM/TAMRA fluorescence; inhibition, % at 20 µM; 330,000 tested, 0.28% active; AID 493012;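 active = inhibition of at least 40% at 20 µM, with no more than 30% in the related APOBEC3A deaminase screen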;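 note: plate controls were DMSO wells with A3G for no effect and wells lacking A3G enzyme for full effect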
# ABHD5 PLIN5 conf: ABHD5-PLIN5 interaction inhibition, confirmed; shares compounds with ABHD5 PLIN5 PPI; 2,200 tested, 67% active; inhibition, % at 4 µM; biochemical ABHD5-PLIN5 interaction, luminescence; in the data active = inhibition above about 23%;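 note: 0% = DMSO vehicle wells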
# HNF4 split-luc: active in HNF4 split-luciferase counter-screen for ABHD5-PLIN5 inhibitors; 2,200 tested, 77% active; AID 651674; HNF4 dimerization, luminescence, biochemical; inhibition, % at 4 µM; shares compounds with ABHD5 PLIN5 PPI;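 active = mean inhibition across replicate wells exceeding the computed hit threshold, cut at about 13% in these data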;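 note: light from luciferase halves that rejoin when HNF4 fusion proteins dimerize; 0% = DMSO only wells and the 100% control is not given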
# * = called active by the depositor; nt = no result given. Hits are enriched below; roughly 2.9% of the tested compounds scored in any of these assays.
SMILES,core dimer inh,APOBEC3A inh,HCV NS3 hel inh,PRMT1 FP inh,ABHD5 PLIN5 PPI,A3G deaminase,ABHD5 PLIN5 conf,HNF4 split-luc
COc1cccc(CNC(=O)[C@H]2CCCN2C(=O)[C@H]2CCCN2C(=O)c2ccccc2)c1,nt,nt,nt,3,nt,nt,nt,nt
CCOC(=O)Nc1ccc(C(=O)/C=C/c2ccccc2)cc1,1,-3,-15,-3,42*,-6,60*,44*
O=C(/C=C/c1ccc2c(c1)OCCCO2)c1ccccc1O,6,-3,-1,1,27*,-7,78*,53*
CCOC(=O)c1ccc(NC(=O)NNS(=O)(=O)c2cc(OC)ccc2OC)cc1,-17,5,8,6,-3,4,nt,nt
O=C1C(=Cc2ccco2)CCCC1=Cc1ccco1,nt,nt,nt,29*,39*,nt,53*,63*
COc1ccc(CNC(=O)N2CCc3ccccc3C2)cc1,2,-4,-3,6,-6,-12,nt,nt
O=C(/C=C/c1ccccc1O)c1ccco1,1,-3,5,-5,61*,-1,83*,78*
O=C(N/N=C/C=C/c1ccco1)C(O)c1ccccc1 (centres undefined),13,22,14,19,35*,19,47*,60*
CC1=CC2C(C(O)CC3(C)C2CC(C)C32OCOC23COCO3)C2(C)C/C(=C\O)C(=O)C=C12 (centres undefined),nt,nt,nt,4,32*,nt,42*,9
O=C(O)CCCC(=O)Nc1cccc(C(F)(F)F)c1,-1,-5,-2,-2,3,5,nt,nt
COc1ccc2cc(C(=O)/C=C/c3cc(OC)c(O)c(OC)c3)ccc2c1,21,-4,-19,8,8,0,nt,nt
CCOc1cc(N)c(Cl)cc1C(=O)NCC1CN(Cc2ccc(F)cc2)CCO1 (centres undefined),7,-4,nt,2,71*,-2,78*,33*
Cc1cc(C)c(C(=O)/C=C/c2cccc3ccccc23)c(=O)[nH]1,10,27,-6,-1,54*,-1,64*,61*
Cc1cc2c(cc1S(=O)(=O)CCC(=O)N1CC(C)CC(C)C1)OCC(=O)N2 (centres undefined),-11,-2,-1,-1,-3,-11,nt,nt
CN(C)C(=O)COc1ccc(C(=O)/C=C/c2cccnc2)cc1,-4,2,3,4,28*,-8,52*,46*
O=C(CSc1nncn1-c1ccccn1)Nc1cccc(Cl)c1,-4,-1,-1,5,3,-6,nt,nt
O=C1/C(=C/c2cccc([N+](=O)[O-])c2)CCc2ccccc21,9,-1,-4,7,37*,-1,56*,46*
O=C1c2ccccc2C(c2nnnn2Cc2ccccc2)N1CCc1c[nH]c2ccccc12 (centres undefined),nt,nt,nt,1,4,nt,nt,nt
CN1CCN(C(=O)c2ccc(-c3ccc(F)c(F)c3)c3ccoc23)CC1,nt,nt,nt,-3,1,nt,nt,nt
COc1ccc(C(C)=O)cc1CN1C(=O)C(Cc2ccccc2)ON=C1c1ncccc1C (centres undefined),nt,nt,nt,3,-7,nt,nt,nt
CCCSc1nc(NCc2ccco2)c2c3c(sc2n1)COC(C)(C)C3,4,9,15,3,28*,0,7,5
Cc1ccc(NS(=O)(=O)c2cc(C(=O)Nc3cccc(N(C)S(C)(=O)=O)c3)ccc2C)c(C)c1,2,0,-18,-2,1,-3,nt,nt
COc1ccc(NC(=O)c2nc(S(=O)(=O)Cc3cccc(C)c3)ncc2Cl)c(OC)c1,3,-5,2,0,15,0,nt,nt
CCOc1ccc(CCNC(=O)Cn2c(=O)c3cccn3c3cccnc32)cc1,17,-2,2,0,1,-5,nt,nt

# Compound activity deposited in PubChem by several laboratories.
